# Test results taken from ChEMBL document CHEMBL4130484, “Identification and optimization of novel 6-acylamino-2-aminoquinolines as potent Hsp90 C-terminal inhibitors” (Eur J Med Chem, 2017).
# Activity calls are given as the source filed them. The calls are words filed in the database; no cut-off is given here.
# Columns and labels:
# [1] = system: SK-BR-3; experiment: Antiproliferative activity against human SKBR3 cells incubated for 72 hrs by MTT assay; assay type: functional, cell-based; details: SK-BR-3, 72 h
# Procedure, shortened: (§1)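 MTT antiproliferation assay in MCF7 and SKBr3 breast cancer cells; IC50 determined.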
# [2] = system: MCF7; experiment: Antiproliferative activity against human MCF7 cells incubated for 72 hrs by MTT assay; assay type: functional, cell-based; details: MCF7, 72 h; procedure, shortened: as §1
# [3] = system: MCF7; experiment: Growth inhibition of human MCF7 cells at 50 uM incubated for 72 hrs by MTT assay; assay type: functional; details: MCF7, 72 h, read-out: GI
# Procedure, shortened: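 MTT screen in MCF7 cells at a single concentration of 50 µM; growth inhibition rate recorded.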
# [4] = biological target: T1, Heat shock protein HSP90 (Homo sapiens) (UniProt P07900+P08238); experiment: Inhibition of HSP90 C-terminal in human MCF7 cells assessed as reduction in ERK protein expression at 5 to 20 uM incubated for 24 hrs by Western blot method; assay type: cell-based
# Procedure, shortened: (§2)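 MCF7 cells incubated 24 h with various concentrations, then client protein levels read by Western blot. β-Actin served as loading control. AT13387 (1.0 µM), an N-terminal Hsp90 inhibitor, was the positive control.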
# [5] = biological target: T1, Heat shock protein HSP90 (Homo sapiens); experiment: Inhibition of HSP90 C-terminal in human MCF7 cells assessed as reduction in Akt protein expression at 5 to 20 uM incubated for 24 hrs by Western blot method; assay type: cell-based; procedure, shortened: as §2
# [6] = biological target: T1, Heat shock protein HSP90 (Homo sapiens); experiment: Inhibition of HSP90 C-terminal in human MCF7 cells assessed as reduction in CDK6 protein expression at 5 to 20 uM incubated for 24 hrs by Western blot method; assay type: cell-based; procedure, shortened: as §2
# [7] = Intrinsic aqueous solubility of the compound; assay type: physicochemical
# Procedure, shortened: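 Intrinsic aqueous solubility determined on a Gemini Profiler instrument.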
# [8] = Permeability coefficient of the compound at pH 7.4 by double-sink PAMPA; assay type: ADME; details: read-out: permeability
# Procedure, shortened: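 Double-sink PAMPA at pH 7.4 on a PAMPA Explorer instrument; Pe reported as mean ± SD, n = 3.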
# [9] = Distribution coefficient, log D of the compound at pH 7.4; assay type: physicochemical; details: octanol/water
# Procedure, shortened: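 Log D at pH 7.4 measured on a PULSE platform.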
SMILES,IC50 [1] [µM],IC50 [2] [µM],inhibition of growth at 50 µM [3] [%],also measured
Cc1cc(N2CCCC2)nc2ccc(NC(=O)c3ccc(Cl)c(Cl)c3)cc12,43.4,26.3,,
CCCOc1cccc(C(=O)NC(=S)Nc2ccc(N3CCCCC3)c(Cl)c2)c1,,,< 50,
O=C(NCCCN1CCOCC1)c1ccc(NC(=O)c2nnc(COc3ccccc3)s2)cc1,,,50.6,
CCN1CCN(c2cc(C)c3cc(NC(=O)c4ccco4)ccc3n2)CC1,37.5,41.2,,
CCN1CCN(c2cc(C)c3cc(NC(=O)c4ccccc4F)ccc3n2)CC1,38.1,32.6,,
CCN1CCN(Cc2nc3ccc(NC(=O)c4ccc(OC)cc4)cc3n2C(C)C)CC1,,,55,
Cc1cc(N(C)C)nc2ccc(NC(=O)c3ccc(Cl)c(Cl)c3)cc12,> 50,33.3,,
O=C(Nc1nc(C(=O)NCCN2CCCCC2)cs1)c1ccc2c(c1)OCO2,,,< 50,
CCN(CC)CCOC(=O)c1ccc(NC(=O)c2ccc(OC)cc2)cc1,,,< 50,
COCc1nnc(C(=O)Nc2ccc(C(=O)NCCCN3CCCCC3)cc2)s1,,,< 50,
CCN1CCN(c2cc(C)c3cc(NC(=O)c4ccc(F)cc4)ccc3n2)CC1,19.8,4.03,,
COc1ccc(NC(=O)c2nnc(COCC(=O)NCCN(C)C)s2)cc1,,,< 50,
Cc1cc(N2CCCCC2)nc2ccc(NC(=O)c3ccc(Cl)c(Cl)c3)cc12,42.5,31.1,,
CCn1c(C(=O)NCCN2CCOCC2)cc2cc(NC(=O)c3ccc(F)cc3)ccc21,,,< 50,
CCN1CCN(c2cc(C)c3cc(NC(=O)c4cccc(F)c4)ccc3n2)CC1,24.9,8.92,,
CCN1CCN(c2cc(C)c3cc(NC(=O)c4ccccc4Br)ccc3n2)CC1,39.2,27.5,,

SMILES,IC50 [1] [µM],IC50 [2] [µM],inhibition of growth at 50 µM [3] [%],also measured
CCN(CC)c1cc(C)c2cc(NC(=O)c3ccc(Cl)c(Cl)c3)ccc2n1,41.2,> 50,,
CCN1CCN(c2cc(C)c3cc(NC(=O)c4ccccc4Cl)ccc3n2)CC1,> 50,> 50,,
CCNc1cc(C)c2cc(NC(=O)c3ccc(Cl)c(Cl)c3)ccc2n1,28.2,48.6,,
O=C(Nc1nc(C(=O)NCCCN2CCCC2=O)cs1)c1ccc2c(c1)OCO2,,,< 50,
COc1cc(NC(=O)N2CCC(CC(=O)NCCN3CCCC3)CC2)cc(OC)c1OC,,,< 50,
COc1ccc(C(=O)Nc2ccc3nc(SCC(=O)N4CCCC4)sc3c2)cc1,,,62.5,
COc1ccc(C(=O)Nc2cnn(-c3ncc(N4CCSCC4)cn3)c2)cc1F,,,< 50,
CCN1CCN(C(=O)CSCc2nnc(C(=O)Nc3ccc(OC)cc3)s2)CC1,,,< 50,
COc1ccc(C(=O)Nc2ccc3nc(CN4CCN(C)CC4)n(C)c3c2)cc1OC,,,50.8,
COc1ccc(-c2noc(C(=O)NCc3ccc(CN4CCOCC4)cc3)n2)cc1OC,,,< 50,
CCN1CCN(c2cc(C)c3cc(NC(=O)c4ccncc4)ccc3n2)CC1,> 50,> 50,,
CCN1CCN(c2cc(C)c3cc(NC(=O)c4ccccc4C)ccc3n2)CC1,29.2,10.9,,
CCN1CCN(CCCNC(=O)c2nc(-c3nn(-c4ccc(C)cc4)c(=O)n(C)c3=O)no2)CC1,,,< 50,
COc1ccc(C(=O)Nc2nc(CC(=O)N3CCN(c4ccccc4)CC3)cs2)cc1OC,,,< 50,
CCc1ccccc1C(=O)Nc1ccc2nc(N3CCN(CC)CC3)cc(C)c2c1,23.9,15.8,,

# Further compounds by falling IC50 [1], results first:
IC50 [1] [µM],IC50 [2] [µM],SMILES,inhibition of growth at 50 µM [3] [%],also measured
18.4,14.2,CCN1CCN(c2cc(C)c3cc(NC(=O)c4ccccc4)ccc3n2)CC1,,
17.8,3.82,CCN1CCN(c2cc(C)c3cc(NC(=O)c4cccc(Cl)c4)ccc3n2)CC1,,
15.7,13.2,CCN1CCN(c2cc(C)c3cc(NC(=O)c4ccccc4OC)ccc3n2)CC1,,
15.1,12,Cc1cc(N2CCOCC2)nc2ccc(NC(=O)c3ccc(Cl)c(Cl)c3)cc12,,
13.7,7.8,CCN1CCN(c2cc(C)c3cc(NC(=O)c4cccc(C)c4)ccc3n2)CC1,,
13.3,11.6,CCN1CCN(c2cc(C)c3cc(NC(=O)c4cccc(Br)c4)ccc3n2)CC1,,
13.2,14.7,CCN1CCN(c2cc(C)c3cc(NC(=O)c4ccc[nH]4)ccc3n2)CC1,,
12.6,4.61,CCN1CCN(c2cc(C)c3cc(NC(=O)c4ccc5c(c4)OCO5)ccc3n2)CC1,,
11.4,6.74,CCN1CCN(c2cc(C)c3cc(NC(=O)c4ccc(C)cc4)ccc3n2)CC1,,
10.6,26.6,CCN1CCN(c2cc(C)c3cc(NC(=O)c4cccnc4)ccc3n2)CC1,,
9.85,3.06,CCc1ccc(C(=O)Nc2ccc3nc(N4CCN(CC)CC4)cc(C)c3c2)cc1,,
9.53,1.28,Cc1cc(NCCN2CCCC2)nc2ccc(NC(=O)c3ccc(Cl)c(Cl)c3)cc12,,solubility [7]: 84.5 µg/mL; Papp [8]: 20.8 ×10⁻⁶ cm/s; logD [9]: 1.72
9.16,5.23,Cc1cc(NCCN2CCOCC2)nc2ccc(NC(=O)c3ccc(Cl)c(Cl)c3)cc12,,solubility [7]: 76.2 µg/mL; Papp [8]: 49.8 ×10⁻⁶ cm/s; logD [9]: 2.64
9,7.69,CCN1CCN(c2cc(C)c3cc(NC(=O)c4ccc(OC)cc4)ccc3n2)CC1,,
8.09,8.41,Cc1oc2ncn(CC(C)C)c(=O)c2c1C(=O)Nc1ccc(C(=O)NCCN2CCCC2)nc1,90.4,inhibition [4]: inactive; inhibition [5]: inactive; inhibition [6]: inactive
6.68,1.71,Cc1cc(N2CCN(C(C)C)CC2)nc2ccc(NC(=O)c3ccc(Cl)c(Cl)c3)cc12,,

IC50 [1] [µM],IC50 [2] [µM],SMILES,inhibition of growth at 50 µM [3] [%],also measured
6.67,2.55,Cc1cc(NCCN(C)C)nc2ccc(NC(=O)c3ccc(Cl)c(Cl)c3)cc12,,solubility [7]: 122 µg/mL; Papp [8]: 3.13 ×10⁻⁶ cm/s; logD [9]: 1.47
6.35,2.52,CNc1cc(C)c2cc(NC(=O)c3ccc(Cl)c(Cl)c3)ccc2n1,,
6.32,3,Cc1cc(N2CCN(C)CC2)nc2ccc(NC(=O)c3ccc(Cl)c(Cl)c3)cc12,,
6.31,5.94,CCN1CCN(c2cc(C)c3cc(NC(=O)c4ccc(Br)cc4)ccc3n2)CC1,,
4.99,5.38,CCN(CC)CCOC(=O)c1ccc(NC(=O)C2=CC3C(c4ccccc4F)=NN(C)C3S2)cc1 (centres undefined),99.6,inhibition [4]: inactive; inhibition [5]: inactive; inhibition [6]: inactive
3.76,7.06,CCN1CCN(c2cc(C)c3cc(NC(=O)c4ccc5ccccc5n4)ccc3n2)CC1,,
3.71,1.42,CCN(CC)CCNc1cc(C)c2cc(NC(=O)c3ccc(Cl)c(Cl)c3)ccc2n1,,solubility [7]: 95.2 µg/mL; Papp [8]: 28.1 ×10⁻⁶ cm/s; logD [9]: 1.66
3.33,4.86,CCN1CCN(c2cc(C)c3cc(NC(=O)c4cccc(OC)c4)ccc3n2)CC1,96.9,inhibition [4]: Active; inhibition [5]: Active; inhibition [6]: Active
3.02,1.53,CCN1CCN(c2cc(C)c3cc(NC(=O)c4ccc(Cl)cc4)ccc3n2)CC1,,
2.71,3.65,CCN1CCN(c2cc(C)c3cc(NC(=O)c4ccc(OC)c(OC)c4)ccc3n2)CC1,,
2.69,1.7,Cc1cc(NCCN2CCN(C)CC2)nc2ccc(NC(=O)c3ccc(Cl)c(Cl)c3)cc12,,solubility [7]: 106 µg/mL; Papp [8]: 7.71 ×10⁻⁶ cm/s; logD [9]: 1.73
2.66,6.09,CCN1CCN(c2cc(C)c3cc(NC(=O)c4cc(Cl)cc(Cl)c4)ccc3n2)CC1,,
2.55,2.95,CCN1CCN(c2cc(C)c3cc(NC(=O)c4cc5ccccc5[nH]4)ccc3n2)CC1,,
2.16,1.38,CCN1CCN(c2cc(C)c3cc(NC(=O)c4ccc(Cl)c(Cl)c4)ccc3n2)CC1,,solubility [7]: 11.3 µg/mL; Papp [8]: 25.9 ×10⁻⁶ cm/s; logD [9]: 3.67
1.98,5.23,CCN1CCN(c2cc(C)c3cc(NC(=O)c4ccc(F)c(F)c4)ccc3n2)CC1,,
0.045,0.032,CC(C)c1cc(C(=O)N2Cc3ccc(CN4CCN(C)CC4)cc3C2)c(O)cc1O [ONALESPIB],,
